The target of series [1] is Replicase polyprotein 1ab (Severe acute respiratory syndrome coronavirus 2) (UniProt P0DTD1). Put plainly: Inhibition of N-terminal 6xHis-tagged SARS-CoV-2 3CLPro expressed in Escherichia coli BL21(DE3) using Hi-lyte Fluor-488-ESATLQSGLRKAK-(QXL-520)-NH2 as substrate at 10 uM preincubated for 10 mins followed by substrate addition measured for 30 mins by fluorometric assay relative to control. The settings on record: time 40.0 min.

Series [2] shares this target. Description: Inhibition of N-terminal 6xHis-tagged SARS-CoV-2 3CLPro expressed in Escherichia coli BL21(DE3) using Hi-lyte Fluor-488-ESATLQSGLRKAK-(QXL-520)-NH2 as substrate at 100 uM preincubated for 10 mins followed by substrate addition measured for 30 mins by fluorometric assay relative to control. The note with it: time 40.0 min.
Series [3] concerns the target Replicase polyprotein 1ab (Severe acute respiratory syndrome coronavirus 2, UniProt P0DTD1). Description: Inhibition of N-terminal 6xHis-tagged SARS-CoV-2 3CLPro expressed in Escherichia coli BL21(DE3) using Hi-lyte Fluor-488-ESATLQSGLRKAK-(QXL-520)-NH2 as substrate preincubated for 10 mins followed by substrate addition measured for 30 mins by fluorometric assay.
The target in series [4] is T1, Protein cereblon/Replicase polyprotein 1ab (Severe acute respiratory syndrome coronavirus 2) (UniProt Q96SW2+P0DTD1). Put plainly: PROTAC activity at CRBN/C-terminal HA epitope-tagged SARS-CoV-2 3CLPro transfected in human HeLa cells assessed as degradation of 3CLPro at 80 uM incubated upto 48 hrs by immunoblot analysis. The format is cell-based. Put shortly: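 Time course in HeLa cells stably expressing C-terminally HA-tagged 3CLPro (lentiviral transduction, puromycin selection), treated at 80 μM; whole-cell extracts immunoblotted, 3CLPro band normalized to actin.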
For orientation: In western blotting, separated proteins are transferred to a membrane and probed.

For series [5], the target named is Replicase polyprotein 1ab (Severe acute respiratory syndrome coronavirus 2) (UniProt P0DTD1). Description: Binding affinity to SARS-CoV-2 3CLPro assessed as covalent complex formation by MALDI TOF mass spectrometry.
The subject of a further series is HeLa. Put plainly: Cytotoxicity against human HeLa cells assessed as cell viability upto 80 uM incubated for 72 hrs by MTT assay. The format is toxicity, cell-based. Put shortly: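 HeLa cells exposed to compound for 72 h at a series of concentrations; viability read by MTT assay.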
(In general: Formazan colour is commonly taken as a measure of viable cells.)

Series [6] addresses Replicase polyprotein 1ab (Severe acute respiratory syndrome coronavirus 2) (UniProt P0DTD1). Description: Binding affinity to monomeric form of SARS-CoV-2 3CLPro assessed as change in chemical shift by NMR spectroscopy.
The target is the same in series [7]. Put plainly: Binding affinity to dimeric form of SARS-CoV-2 3CLPro assessed as change in chemical shift by NMR spectroscopy. Put shortly:
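Solution NMR titration of dimeric 3CLPro with the ligand up to a 1:1 protein:ligand molar ratio, following loss of free-protein signals and appearance of adduct signals.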

The target is the same in series [8]. Put plainly: Reversible binding affinity to SARS-CoV-2 3CLPro using fluorogenic substrate assessed as covalent complex formation preincubated for 30 mins followed by substrate addition by MALDI TOF mass spectrometry. The method, boiled down: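 Reversibility by dilution: enzyme incubated 30 min with or without large compound excess, then diluted 100-fold into buffer with fluorogenic substrate; initial velocities from progress curves compared against compound-free enzyme.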

Series [9] deals with T1, Protein cereblon/Replicase polyprotein 1ab (Severe acute respiratory syndrome coronavirus 2). Put plainly: PROTAC activity at CRBN/C-terminal HA epitope-tagged SARS-CoV-2 3CLPro transfected in human HeLa cells assessed as degradation of 3CLPro upto 80 uM by immunoblot analysis. The format is cell-based. Put shortly: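 HeLa cells stably expressing C-terminally HA-tagged 3CLPro (lentiviral, puromycin-selected) treated 24 h at a range of concentrations; lysates immunoblotted, 3CLPro normalized to actin.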

The source made the active and inactive calls. The rule behind the calls is not given here.

In the case of `COC(=O)/C=C/[C@H](C[C@@H]1CCNC1=O)NC(=O)[C@H](Cc1ccccc1)NC(=O)[C@@H](NC(=O)CCC(=O)N1CCN(C(=O)C2CCN(c3cccc4c3C(=O)N(C3CCC(=O)NC3=O)C4=O)CC2)CC1)C(C)C` (stereo partly drawn), the inhibition is 0% in series [1] and 64% in series [2]. This molecule came in with an IC50 in series [3] of more than 100 µM.
For `CC(C)C[C@H](NC(=O)OCc1ccccc1)C(=O)N[C@H](/C=C/C(=O)N1CCN(CC2CCN(c3cc4c(cc3F)C(=O)N(C3CCC(=O)NC3=O)C4=O)CC2)CC1)C[C@@H]1CCNC1=O` (stereo partly drawn), the result in series [4], in series [5], in [7], in series [8] and in [9] was Active. For the same molecule, the Activity entry with HeLa is “Non-Toxic”. Moreover, the result in [6] was inactive. 21.2 µM corresponded to half-maximal inhibition in series [3] (IC50).
Regarding `COC(=O)/C=C/[C@H](C[C@@H]1CCNC1=O)NC(=O)[C@H](CC(C)C)NC(=O)OCc1ccccc1`, the outcome in series [5] was Active. Also, the midpoint of inhibition in series [3], the IC50, lay at 1.35 µM.

The term inhibition denotes the relative decrease from the control value, in per cent. A higher inhibition goes with a strong effect. What is called IC50 is the midpoint of a concentration-inhibition curve. Read a low IC50 as greater potency in that assay.

(Values after ChEMBL document CHEMBL5357069, “Development of a GC-376 Based Peptidomimetic PROTAC as a Degrader of 3-Chymotrypsin-like Protease of SARS-CoV-2” (ACS Med Chem Lett, 2024).)
